ChEMBL document CHEMBL1140133, “Phosphoramidate dinucleosides as hepatitis C virus polymerase inhibitors” (J Med Chem, 2008)
pEC50, pIC50: −log10 of the molar value.

Assays:
Hepatitis C virus [1] = assay: Inhibition of HCV 1b histidine tagged NS5B-delta55 polymerase-mediated RNA synthesis expressed in Escherichia coli BL21 cells assessed as decrease in accumulation of pppGC product; parameters: species or system Hepatitis C virus subtype 1b
In short: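 Recombinant NS5B-Δ55 with C-terminal His6, purified. Mix holds 10 µM RNA template (3′ end of HCV minus strand), 100 µM α-32P-CTP, 50 µM GTP and inhibitor 0–500 µM. Started with 1 µM NS5B, 30 °C 15 min, EDTA/formamide quench. pppGC resolved on sequencing gel, phosphorimager-quantified; IC50 fitted, ≥3 experiments.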

Hepatitis C virus [2] = assay: Antiviral activity against HCV 1b in human Huh-5-2 cells assessed as inhibition of viral replication after 72 hrs by luciferase assay; assay type: functional, organism-based, Hepacivirus hominis; settings: genotype 1b, Huh-5-2, 72 h
In short: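 Huh-5-2 cells carrying HCV 1b subgenomic replicon (luciferase reporter), seeded 7000/well and left 24 h; five 5-fold serial dilutions from 50 µg/mL (~60 µM) added in medium without G418; 37 °C, 5% CO2, 72 h. Luciferase read after Glo-lysis; signal as % of untreated cultures, EC50 calculated. Interferon α-2a (500 IU) positive control.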

[3] = Cytotoxicity against human Huh-5-2 cells after 3 days by MTS assay; assay type: cell-based
In short: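 Parallel Huh-5-2 replicon cultures seeded 7000 cells/well, treated the same way as the antiviral assay (five 5-fold dilutions from ~60 µM, no G418). Cell proliferation measured 3 days after compound addition by MTS bioreduction to formazan, read on a plate reader.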

| SMILES | pIC50 (Hepatitis C virus [1]) | pEC50 (Hepatitis C virus [2]) | CC50 at 72 h [3] |
| --- | --- | --- | --- |
| COCCNP(=O)(OC[C@H]1O[C@@H](n2ccc(N)nc2=O)[C@H](O)[C@@H]1O)O[C@H]1[C@@H](OC)[C@H](n2cnc3c(=O)[nH]c(N)nc32)O[C@@H]1CO (stereo not given in full) | < 3.70 |  |  |
| CO[C@@H]1[C@H](OP(=O)(NCCCN(C)C)OC[C@H]2O[C@H](n3ccc(N)nc3=O)[C@H](O)[C@@H]2O)[C@H](COP(=O)(O)O)O[C@H]1n1cnc2c(=O)[nH]c(N)nc21 (stereo not given in full) | < 3.70 |  |  |
| CO[C@@H]1[C@H](OP(=O)(NCCCCCC(=O)O)OC[C@H]2O[C@@H](n3ccc(N)nc3=O)[C@H](O)[C@@H]2O)[C@@H](CO)O[C@H]1n1cnc2c(=O)[nH]c(N)nc21 (stereo not given in full) | 3.80 |  |  |

Molecules with a higher pIC50 (Hepatitis C virus [1]), results first:

| pIC50 (Hepatitis C virus [1]) | pEC50 (Hepatitis C virus [2]) | SMILES | CC50 at 72 h [3] |
| --- | --- | --- | --- |
| 4.28 | 4.42 | CO[C@@H]1[C@H](OP(=O)(NCCCCCC(=O)O)OC[C@H]2O[C@@H](n3ccc(N)nc3=O)[C@H](O)[C@@H]2O)[C@@H](COP(=O)(O)S)O[C@H]1n1cnc2c(=O)[nH]c(N)nc21 (stereo not given in full) | > 60 µM |
| 3.97 | < 4.22 | COCCNP(=O)(OC[C@H]1O[C@@H](n2ccc(N)nc2=O)[C@H](O)[C@@H]1O)O[C@H]1[C@@H](OC)[C@H](n2cnc3c(=O)[nH]c(N)nc32)O[C@@H]1COP(=O)(O)O (stereo not given in full) | > 60 µM |
| 4.33 | < 4.22 | COCCNP(=O)(OC[C@H]1O[C@@H](n2ccc(N)nc2=O)[C@H](O)[C@@H]1O)O[C@H]1[C@@H](OC)[C@H](n2cnc3c(=O)[nH]c(N)nc32)O[C@@H]1COP(=O)(O)S (stereo not given in full) | > 60 µM |
| 4.16 | 4.39 | CO[C@@H]1[C@H](OP(=O)(NCCCCCC(=O)O)OC[C@H]2O[C@@H](n3ccc(N)nc3=O)[C@H](O)[C@@H]2O)[C@@H](COP(=O)(O)O)O[C@H]1n1cnc2c(=O)[nH]c(N)nc21 (stereo not given in full) | > 60 µM |
